Measured values: ChEMBL document CHEMBL5058577, “EUbOPEN Chemogenomics Library 2 (Multiplex)” (2022)

Test system: HEK-293T
Test: Multiplex assay against HEK293T
Assay type: toxicity, cell-based
Details: human
Summary of the method: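 With compound added, live cells were imaged on a CQ1 microscope at 37°C and 5% CO2; staining with Hoechst33342, BioTracker Green Microtubule Cytoskeleton Dye, MitoTracker Red and Annexin V Alexa Fluor 680 had been done at seeding. The CellPathfinder machine-learning gating scheme split cells into Hoechst high-intensity objects or normal cells, normal cells into healthy, pyknosed or fragmented nuclei, and pyknosed cells into mitotic or apoptotic. The tubulin, mitochondrial-mass and membrane-permeability phenotypes are per cents of healthy-nucleus cells.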

[1] = 12 h, 1 µM, compound concentration 1 uM, replicate 1
[2] = 12 h, 1 µM, compound concentration 1 uM, replicate 2
[3] = 12 h, 10 µM, compound concentration 10 uM, replicate 1
[4] = 12 h, 10 µM, compound concentration 10 uM, replicate 2
[5] = 24 h, 1 µM, compound concentration 1 uM, replicate 1
[6] = 24 h, 1 µM, compound concentration 1 uM, replicate 2
[7] = 24 h, 10 µM, compound concentration 10 uM, replicate 1
[8] = 24 h, 10 µM, compound concentration 10 uM, replicate 2
[9] = 48 h, 1 µM, compound concentration 1 uM, replicate 1
[10] = 48 h, 1 µM, compound concentration 1 uM, replicate 2
[11] = 48 h, 10 µM, compound concentration 10 uM, replicate 1
[12] = 48 h, 10 µM, compound concentration 10 uM, replicate 2

COc1cc(C(=O)N(CCCc2ccccc2)Cc2ccc(CC(=O)O)cc2)cc(OC)c1C
Population Apoptotic (%) [1]: 45%
Population Fragmented Nuclei (%) [1]: 7%
Population Healthy Nuclei (%) [1]: 82%
Population Hoechst High Intensity Objects (%) [1]: 5%
Population Membrane Permeable-Phenotype (%) [1]: 0%
Population Mitochondria Different-Phenotype (%) [1]: 47%
Population Mitotic Cells (%) [1]: 55%
Population Normal (%) [1]: 94%
Population Pyknosed Nuclei (%) [1]: 10%
Population Tubulin-Different-Phenotype (%) [1]: 31%
Total Cell Count [1]: 395
Population Apoptotic (%) [2]: 44%
Population Fragmented Nuclei (%) [2]: 6%
Population Healthy Nuclei (%) [2]: 84%
Population Hoechst High Intensity Objects (%) [2]: 4%
Population Mitochondria Different-Phenotype (%) [2]: 50%
Population Normal (%) [2]: 95%
Population Pyknosed Nuclei (%) [2]: 9%
Population Tubulin-Different-Phenotype (%) [2]: 19%
Total Cell Count [2]: 410
Population Apoptotic (%) [3]: 30%
Population Fragmented Nuclei (%) [3]: 6%
Population Healthy Nuclei (%) [3]: 77%
Population Hoechst High Intensity Objects (%) [3]: 8%
Population Membrane Permeable-Phenotype (%) [3]: 1%
Population Mitochondria Different-Phenotype (%) [3]: 46%
Population Mitotic Cells (%) [3]: 70%
Population Normal (%) [3]: 91%
Population Pyknosed Nuclei (%) [3]: 15%
Population Tubulin-Different-Phenotype (%) [3]: 52%
Total Cell Count [3]: 431
Population Apoptotic (%) [4]: 47%
Population Fragmented Nuclei (%) [4]: 4%
Population Healthy Nuclei (%) [4]: 82%
Population Hoechst High Intensity Objects (%) [4]: 6%
Population Membrane Permeable-Phenotype (%) [4]: 0%
Population Mitochondria Different-Phenotype (%) [4]: 67%
Population Mitotic Cells (%) [4]: 52%
Population Normal (%) [4]: 93%
Population Pyknosed Nuclei (%) [4]: 13%
Population Tubulin-Different-Phenotype (%) [4]: 44%
Total Cell Count [4]: 438
Population Apoptotic (%) [5]: 32%
Population Fragmented Nuclei (%) [5]: 7%
Population Healthy Nuclei (%) [5]: 78%
Population Hoechst High Intensity Objects (%) [5]: 5%
Population Membrane Permeable-Phenotype (%) [5]: 0%
Population Mitochondria Different-Phenotype (%) [5]: 27%
Population Mitotic Cells (%) [5]: 67%
Population Normal (%) [5]: 94%
Population Pyknosed Nuclei (%) [5]: 14%
Population Tubulin-Different-Phenotype (%) [5]: 15%
Total Cell Count [5]: 483
Population Apoptotic (%) [6]: 48%
Population Healthy Nuclei (%) [6]: 82%
Population Hoechst High Intensity Objects (%) [6]: 3%
Population Mitochondria Different-Phenotype (%) [6]: 26%
Population Mitotic Cells (%) [6]: 51%
Population Normal (%) [6]: 96%
Population Pyknosed Nuclei (%) [6]: 9%
Population Tubulin-Different-Phenotype (%) [6]: 10%
Total Cell Count [6]: 507
Population Apoptotic (%) [7]: 34%
Population Fragmented Nuclei (%) [7]: 7%
Population Healthy Nuclei (%) [7]: 80%
Population Hoechst High Intensity Objects (%) [7]: 7%
Population Membrane Permeable-Phenotype (%) [7]: 0%
Population Mitochondria Different-Phenotype (%) [7]: 39%
Population Mitotic Cells (%) [7]: 65%
Population Normal (%) [7]: 92%
Population Pyknosed Nuclei (%) [7]: 12%
Population Tubulin-Different-Phenotype (%) [7]: 43%
Total Cell Count [7]: 549
Population Apoptotic (%) [8]: 42%
Population Healthy Nuclei (%) [8]: 79%
Population Hoechst High Intensity Objects (%) [8]: 6%
Population Mitochondria Different-Phenotype (%) [8]: 50%
Population Mitotic Cells (%) [8]: 57%
Population Normal (%) [8]: 93%
Population Tubulin-Different-Phenotype (%) [8]: 38%
Total Cell Count [8]: 526
Population Apoptotic (%) [9]: 30%
Population Fragmented Nuclei (%) [9]: 12%
Population Healthy Nuclei (%) [9]: 77%
Population Hoechst High Intensity Objects (%) [9]: 1%
Population Membrane Permeable-Phenotype (%) [9]: 1%
Population Mitochondria Different-Phenotype (%) [9]: 16%
Population Mitotic Cells (%) [9]: 69%
Population Normal (%) [9]: 98%
Population Pyknosed Nuclei (%) [9]: 9%
Population Tubulin-Different-Phenotype (%) [9]: 11%
Total Cell Count [9]: 812
Population Apoptotic (%) [10]: 26%
Population Fragmented Nuclei (%) [10]: 9%
Population Healthy Nuclei (%) [10]: 83%
Population Hoechst High Intensity Objects (%) [10]: 3%
Population Mitochondria Different-Phenotype (%) [10]: 17%
Population Mitotic Cells (%) [10]: 73%
Population Normal (%) [10]: 96%
Population Pyknosed Nuclei (%) [10]: 7%
Population Tubulin-Different-Phenotype (%) [10]: 9%
Total Cell Count [10]: 753
Population Apoptotic (%) [11]: 32%
Population Fragmented Nuclei (%) [11]: 12%
Population Healthy Nuclei (%) [11]: 76%
Population Hoechst High Intensity Objects (%) [11]: 4%
Population Membrane Permeable-Phenotype (%) [11]: 1%
Population Mitochondria Different-Phenotype (%) [11]: 29%
Population Mitotic Cells (%) [11]: 67%
Population Normal (%) [11]: 95%
Population Pyknosed Nuclei (%) [11]: 11%
Population Tubulin-Different-Phenotype (%) [11]: 29%
Total Cell Count [11]: 729
Population Apoptotic (%) [12]: 33%
Population Fragmented Nuclei (%) [12]: 15%
Population Healthy Nuclei (%) [12]: 75%
Population Hoechst High Intensity Objects (%) [12]: 8%
Population Mitochondria Different-Phenotype (%) [12]: 37%
Population Mitotic Cells (%) [12]: 66%
Population Normal (%) [12]: 91%
Population Pyknosed Nuclei (%) [12]: 9%
Population Tubulin-Different-Phenotype (%) [12]: 34%
Total Cell Count [12]: 632
